Laboratory results reported in ChEMBL document CHEMBL1123786, “Design of nonpeptidal ligands for a peptide receptor: cholecystokinin antagonists” (J Med Chem, 1987).

Assays:
Cholecystokinin receptor = biological target: T1, Cholecystokinin receptor (Rattus norvegicus, UniProt P30551+P30553); assay type: protein assay
T1 sequence (P30551 whole entry): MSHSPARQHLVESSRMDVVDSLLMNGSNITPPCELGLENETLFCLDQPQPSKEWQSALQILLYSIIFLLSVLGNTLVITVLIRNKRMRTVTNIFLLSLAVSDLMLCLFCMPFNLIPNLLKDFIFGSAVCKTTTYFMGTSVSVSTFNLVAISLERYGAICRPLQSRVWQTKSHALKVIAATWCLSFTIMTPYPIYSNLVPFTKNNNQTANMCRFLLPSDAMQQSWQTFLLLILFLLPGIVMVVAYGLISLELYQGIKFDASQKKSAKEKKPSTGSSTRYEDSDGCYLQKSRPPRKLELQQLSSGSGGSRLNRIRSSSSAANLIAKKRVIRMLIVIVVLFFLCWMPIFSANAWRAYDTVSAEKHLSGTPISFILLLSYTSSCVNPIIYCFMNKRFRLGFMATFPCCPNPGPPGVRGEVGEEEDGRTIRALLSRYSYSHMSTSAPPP
T1 sequence (P30553 whole entry): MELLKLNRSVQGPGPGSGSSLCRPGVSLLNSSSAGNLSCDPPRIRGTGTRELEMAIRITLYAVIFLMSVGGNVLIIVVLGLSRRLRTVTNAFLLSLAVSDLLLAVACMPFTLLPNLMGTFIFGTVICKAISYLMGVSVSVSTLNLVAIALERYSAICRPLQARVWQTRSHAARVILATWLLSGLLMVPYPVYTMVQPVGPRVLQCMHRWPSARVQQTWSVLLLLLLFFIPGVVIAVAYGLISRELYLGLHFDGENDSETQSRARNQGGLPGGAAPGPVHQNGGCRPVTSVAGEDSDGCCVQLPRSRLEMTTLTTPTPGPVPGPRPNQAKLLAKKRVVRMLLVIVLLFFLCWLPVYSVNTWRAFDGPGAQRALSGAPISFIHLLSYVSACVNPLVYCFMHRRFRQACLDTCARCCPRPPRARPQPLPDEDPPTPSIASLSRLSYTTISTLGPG

[1] = biological target: GABA-A receptor; anion channel; assay: Displacement of [3H]diazepam from rat brain GABA-A benzodiazepine receptor
Mus musculus [2] = assay: In vivo activity on the basis of the ability to antagonize CCK-8 inhibition of charcoal meal gastric emptying in mice after oral administration; assay type: functional; settings: Stomach
Outline: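 Oral dosing of mice (N ≥ 10/dose) 1 h before sc CCK-8 at 80 μg/kg. The charcoal meal followed CCK-8 by 5 min, with gastric emptying scored 5 min after that. ED50 was obtained by regression analysis using at least three dose levels.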

Mus musculus [3] = assay: In vivo activity on the basis of the ability to antagonize CCK-8 inhibition of charcoal meal gastric emptying in mice after intraperitoneal administration; assay type: functional; settings: Stomach, ip
Outline: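 Mice dosed intraperitoneally 1 h before CCK-8 (80 μg/kg, sc), N ≥ 10/dose. A charcoal meal was given 5 min after CCK-8 and gastric emptying was measured 5 min later. ED50 was derived by regression from at least three dose levels.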

Rattus norvegicus = species: Rattus norvegicus; assay: Selectivity of binding to pancreatic CCK and brain benzodiazepine receptors, ratio of IC50
[4] = biological target: GABA-A receptor; anion channel; assay: Displacement of [3H]flunitrazepam from GABA-A benzodiazepine receptor of guinea pig brain; parameters: species or system Cavia porcellus

Structure (SMILES) | IC50 (Cholecystokinin receptor) | further results
O=C1Nc2ccccc2C(c2ccccc2)=NC1C[C@@H]1CNc2ccccc21 (stereo partly drawn) | 3.2 µM | –
O=C1Nc2ccccc2C(c2ccccc2F)=NC1c1ccsc1 (stereo not drawn) | > 100 µM | –
O=C1Nc2ccc(Cl)cc2C(c2ccccc2)=N[C@@H]1Cc1ccc(OCc2ccccc2)cc1 | > 100 µM | –
CC1=N[C@H](Cc2c[nH]c3ccccc23)C(=O)Nc2ccccc21 | 48 µM | IC50 [1]: > 100 µM
O=C1Nc2ccc(Cl)cc2C(c2ccccc2)=NC1Cc1cccc2ccccc12 (stereo not drawn) | 23 µM | –
O=C1Nc2ccc(Cl)cc2C(c2ccccc2)=N[C@H]1Cc1c[nH]c2ccccc12 | 32 µM | IC50 [1]: 5.6 µM; ED50 (Mus musculus [2]): > 150 mg/kg
CN1CC(CC2N=C(c3ccccc3)c3ccccc3N(C)C2=O)c2ccccc21 (stereo not drawn) | 10 µM | –
O=C1Nc2ccccc2C(c2ccccc2)=NC1C[C@H]1CNc2ccccc21 (stereo partly drawn) | 21 µM | –
O=C1Nc2ccc(Cl)cc2C(c2ccccc2)=NC1Cc1ccc2ccccc2c1 (stereo not drawn) | 49 µM | –
O=C1[C@H](Cc2c[nH]c3ccccc23)N=C(c2ccccc2)c2cc(Cl)ccc2N1Cc1ccccc1 | > 100 µM | –
CC(C)CCN1C(=O)[C@@H](Cc2c[nH]c3ccccc23)N=C(c2ccccc2F)c2ccccc21 | ~ 100 uM | –
CN1C(=O)[C@@H](Cc2c[nH]c3ccccc23)N=C(c2ccccc2)c2ccccc21 | 0.3 µM | –
CN1C(=O)[C@@H](Cc2cn(C)c3ccccc23)N=C(c2ccccc2F)c2ccccc21 | 0.36 µM | ED50 (Mus musculus [3]): 18 mg/kg; ED50 (Mus musculus [2]): 39 mg/kg
CCCCCN1C(=O)[C@@H](Cc2c[nH]c3ccccc23)N=C(c2ccccc2F)c2ccccc21 | ~ 100 uM | –
CN1C(=O)CN=C(c2ccccc2F)c2cc([N+](=O)[O-])ccc21 [FLUNITRAZEPAM] | – | IC50 [1]: 0.0017 µM
O=C(O)CN1C(=O)[C@@H](Cc2c[nH]c3ccccc23)N=C(c2ccccc2F)c2ccccc21 | 0.3 µM | IC50 [1]: > 100 µM; ED50 (Mus musculus [2]): 42 mg/kg; Ratio (Rattus norvegicus): < 0.003
O=C1Nc2ccccc2C(c2ccccc2F)=NC1Cc1ccsc1 (stereo not drawn) | 33 µM | –
O=C1Nc2ccccc2C(c2ccccc2F)=N[C@@H]1Cc1c[nH]c2ccccc12 | 0.5 µM | IC50 [1]: > 100 µM; ED50 (Mus musculus [3]): 41 mg/kg; ED50 (Mus musculus [2]): 104 mg/kg
O=C1Nc2ccccc2C1C[C@H]1N=C(c2ccccc2)c2cc(Cl)ccc2NC1=O (stereo partly drawn) | 24 µM | –
CC(C)C[C@@H]1N[C@H]2N(C1=O)c1ccccc1[C@@]2(O)C[C@@H]1NC(=O)c2ccccc2-n2c1nc1ccccc1c2=O [ASPERLICIN] | – | IC50 [1]: 50 µM; ED50 (Mus musculus [2]): > 300 mg/kg; Ratio (Rattus norvegicus): 0.028

Structure (SMILES) | IC50 (Cholecystokinin receptor) | further results
CCN1C(=O)[C@@H](Cc2c[nH]c3ccccc23)N=C(c2ccccc2F)c2ccccc21 | 0.3 µM | –
O=C(O)CCN1C(=O)[C@@H](Cc2c[nH]c3ccccc23)N=C(c2ccccc2F)c2ccccc21 | 1.4 µM | –
CN1C(=O)[C@@H](Cc2cn(C)c3ccccc23)N=C(c2ccccc2)c2ccccc21 | 0.1 µM | –
CC(C)CC(NC(=O)OC(C)(C)C)C(=O)N1CC(CC2N=C(c3ccccc3)c3ccccc3NC2=O)c2ccccc21 (stereo not drawn) | 4.7 µM | –
Cc1nnc2n1-c1ccccc1C(c1ccccc1F)=N[C@@H]2Cc1c[nH]c2ccccc12 | 1.2 µM | IC50 [4]: 0.8 µM; ED50 (Mus musculus [2]): 76 mg/kg; Ratio (Rattus norvegicus): 1.5
O=C1Nc2ccc(Cl)cc2C(c2ccccc2)=N[C@@H]1COCc1ccccc1 | 60 µM | –
O=C1Nc2ccc(Cl)cc2C(c2ccccc2)=N[C@@H]1Cc1c[nH]c2ccccc12 | 3.4 µM | IC50 [1]: > 100 µM; ED50 (Mus musculus [3]): 88 mg/kg; ED50 (Mus musculus [2]): > 300 mg/kg
O=C1Nc2ccc(Cl)cc2C(c2ccccc2)=N[C@@H]1Cc1ccccc1 | 80 µM | –
O=C1Nc2ccccc2C(c2ccccc2F)=N[C@H]1Cc1c[nH]c2ccccc12 | 10.6 µM | –
O=C1Nc2ccccc2C(c2ccccc2F)=NC1Cc1c[nH]c2cc(F)ccc12 (stereo not drawn) | 1.3 µM | –
NC(=O)CN1C(=O)[C@@H](Cc2c[nH]c3ccccc23)N=C(c2ccccc2F)c2ccccc21 | 2.1 µM | –
O=C1Nc2ccccc2C(c2ccccc2)=N[C@@H]1Cc1c[nH]c2ccccc12 | 1.2 µM | IC50 [1]: > 100 µM; ED50 (Mus musculus [2]): > 150 mg/kg
CN1C(=O)/C(=C\c2ccsc2)N=C(c2ccccc2)c2ccccc21 | 25 µM | –
CN1C(=O)[C@@H](Cc2cn(C)c3ccccc23)N(C(=O)c2ccc(Cl)cc2)C(c2ccccc2F)c2ccccc21 (stereo partly drawn) | > 100 µM | –
O=C1Nc2ccccc2C(c2ccccc2F)=NC1C[C@@H]1CNc2ccccc21 (stereo partly drawn) | 11 µM | –
CC(=O)N1C(Cc2cn(C)c3ccccc23)C(=O)N(C)c2ccccc2[C@@H]1c1ccccc1F (stereo partly drawn) | ~ 100 uM | –
SC1=Nc2ccc(Cl)cc2C(c2ccccc2)=N[C@@H]1Cc1c[nH]c2ccccc12 | 4.5 µM | –
CCOC(=O)CN1C(=O)[C@@H](Cc2c[nH]c3ccccc23)N=C(c2ccccc2F)c2ccccc21 | 8.3 µM | –
CN1C(=O)[C@@H](Cc2cn(C(=O)c3ccc(Cl)cc3)c3ccccc23)N=C(c2ccccc2F)c2ccccc21 | 11 µM | –
CN1C[C@@H](CC2N=C(c3ccccc3)c3ccccc3N(C)C2=O)c2ccccc21 (stereo partly drawn) | 13 µM | –

Structure (SMILES) | IC50 (Cholecystokinin receptor) | further results
O=C1Nc2ccc(Cl)cc2C(c2ccccc2)N[C@@H]1Cc1c[nH]c2ccccc12 (stereo partly drawn) | 12 µM | –
O=C1[C@@H](Cc2c[nH]c3ccccc23)N=C(c2ccccc2F)c2ccccc2N1CC(F)(F)F | 3.6 µM | –
CN1C(=O)/C(=C/c2ccsc2)N=C(c2ccccc2)c2ccccc21 | 100 µM | –
CN(C)CCN1C(=O)[C@@H](Cc2c[nH]c3ccccc23)N=C(c2ccccc2F)c2ccccc21 | ~ 100 uM | –
O=C1Nc2ccc(Cl)cc2C(c2ccccc2Cl)=N[C@@H]1Cc1c[nH]c2ccccc12 | 5 µM | IC50 [1]: > 180 µM; ED50 (Mus musculus [3]): 119 mg/kg; ED50 (Mus musculus [2]): > 600 mg/kg
CC(C)C[C@H]1N=C(c2ccccc2)c2cc(Cl)ccc2NC1=O | 42 µM | –
Fc1ccccc1C1=N[C@H](Cc2c[nH]c3ccccc23)CNc2ccccc21 | 4 µM | –
O=C1CN=C(c2ccccc2Cl)c2cc([N+](=O)[O-])ccc2N1 [CLONAZEPAM] | > 100 µM | IC50 [1]: 0.0017 µM; Ratio (Rattus norvegicus): > 58000
CN1C(=O)[C@@H](Cc2cn(Cc3ccccc3)c3ccccc23)N=C(c2ccccc2)c2cc(Cl)ccc21 | ~ 150 uM | –
CC(C)CC(N)C(=O)N1CC(CC2N=C(c3ccccc3)c3ccccc3NC2=O)c2ccccc21.Cl (stereo not drawn) | 6.6 µM | –
CN1C(=O)[C@@H](Cc2c[nH]c3ccccc23)N=C(c2ccccc2F)c2ccccc21 | 0.27 µM | IC50 [4]: > 100 µM; ED50 (Mus musculus [3]): 15 mg/kg; ED50 (Mus musculus [2]): 25 mg/kg
O=C1[C@@H](Cc2c[nH]c3ccccc23)N=C(c2ccccc2F)c2ccccc2N1CC1CC1 | 2.2 µM | –
O=C(O)c1ccccc1C1=N[C@H](Cc2c[nH]c3ccccc23)C(=O)Nc2ccccc21 | 18 µM | –
O=C1Nc2ccccc2C(c2ccccc2)=NC1Cc1c[nH]c2ccc(Br)cc12 (stereo not drawn) | 2.9 µM | –
N#CCCN1C(=O)[C@@H](Cc2c[nH]c3ccccc23)N=C(c2ccccc2F)c2ccccc21 | 0.7 µM | –
O=C1Nc2ccccc2C(c2ccccc2F)=NC1C[C@H]1CNc2ccccc21 (stereo partly drawn) | 17 µM | –
O=C1[C@@H](Cc2c[nH]c3ccccc23)N=C(c2ccccc2)c2cc(Cl)ccc2N1Cc1ccccc1 | > 100 µM | –
CN1C(=O)[C@@H](Cc2c[nH]c3ccccc23)N=C(c2ccccc2)c2cc(Cl)ccc21 | 1.4 µM | –
O=C1Nc2ccccc2C(c2ccccc2F)=NC1Cc1c[nH]c2ccc(F)cc12 (stereo not drawn) | 1.4 µM | –
